Screening results as filed in PubChem.
The list is not random: actives were taken first. Their share in the collection is about 4.3%.
CAL PDZ FP-1: blocks peptide binding to human CAL PDZ domain; Q9HD26; purified CAL PDZ, TMR-peptide fluorescence polarization, 1 h; inhibition, % at 20 µM; actives 0.02% (n = 330,000); AID 504414;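 active = highest replicate inhibition of at least 40%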
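Material: tagged CAL PDZ protein CerCALP, purified; buffer or medium: sodium phosphate/NaCl buffer pH 7.4 with TCEP, IgG, Thesit; also added: fluorescent TMR peptide probe; schedule: 1 h incubation at room temperature before polarization reading; technique: fluorescence polarization from S- and P-plane intensities, G-factor corrected; control set: unlabelled peptide and DMSO controls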
Dyrk1A ADPGlo: blocks rat Dyrk1A kinase activity; inhibition, % at 12.5 µM; actives 0.43% (n = 310,000); Q63470; ADP-Glo luminescence, NFATc1 peptide; AID 504441; in the data active = inhibition above about 50%
ALR inh: inhibitors of human sulfhydryl oxidase ALR. purified ALR, DTT oxidation, H2O2 HRP-luminol luminescence. actives 3.8% (n = 290,000). P55789. inhibition, % (concentration not given with the values);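 active = mean replicate inhibition above about 79%, with every replicate also reaching it, limit read from the data; inconclusive = only one of the two criteria met; inactive = mean below limit and not every replicate reaching it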
Target sequence (P55789 whole entry, looked up): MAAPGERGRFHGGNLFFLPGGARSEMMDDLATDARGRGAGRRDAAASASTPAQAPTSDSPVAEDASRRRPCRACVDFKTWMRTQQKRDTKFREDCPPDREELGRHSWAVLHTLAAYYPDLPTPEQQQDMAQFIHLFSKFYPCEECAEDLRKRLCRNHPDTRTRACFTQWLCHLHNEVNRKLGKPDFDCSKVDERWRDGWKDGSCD
CAL PDZ FP-2: inhibitors of human CAL PDZ peptide binding | actives 0.92% (n = 300,000) | purified CAL PDZ, TMR-peptide fluorescence polarization, 1 h | inhibition, % at 24.9 µM | Q9HD26;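 active = mean inhibition of at least 30% with at least half of replicates also reaching 30%; inconclusive = no clear call, values can overlap the other calls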
Rtt109 HAT inh: C. albicans Rtt109 histone acetyltransferase inhibition | Q5AAJ8 | purified Rtt109/Vps75, ThioGlo CoA-SH fluorescence, 4 h | inhibition, % at 34.9 µM | actives 0.16% (n = 330,000) | AID 540336;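 active = inhibition of at least 50% in every replicate; inconclusive = best replicate reaches 50% inhibition but some replicates fall short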
Target sequence (Q5AAJ8 whole entry, looked up): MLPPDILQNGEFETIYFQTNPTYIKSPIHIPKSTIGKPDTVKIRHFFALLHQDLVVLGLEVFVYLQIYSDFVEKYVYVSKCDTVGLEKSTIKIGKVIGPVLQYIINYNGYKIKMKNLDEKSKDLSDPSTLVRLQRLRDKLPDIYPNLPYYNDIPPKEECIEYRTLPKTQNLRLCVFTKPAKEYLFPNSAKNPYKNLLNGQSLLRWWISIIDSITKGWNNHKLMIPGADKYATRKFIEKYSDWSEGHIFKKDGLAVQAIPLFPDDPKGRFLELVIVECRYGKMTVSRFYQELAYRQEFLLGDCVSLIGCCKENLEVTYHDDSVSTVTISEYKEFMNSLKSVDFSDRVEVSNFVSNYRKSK
Of the large screens only hits and unclear results are named; the others gave an inactive call.

CC1=CC(=C(C#N)c2nc3ccccc3s2)C=C(C)N1CC1CCCO1 (stereo not drawn)	ALR inh 95.3
COc1ccc2cc(C(=O)C3CCCN(C(=O)c4cccnc4)C3)ccc2c1 (stereo not drawn)	none (no result: Dyrk1A ADPGlo)
CCC(Sc1nc2ccc(N)cc2s1)C(=O)Nc1nccs1 (stereo not drawn)	ALR inh 99 (no result: Rtt109 HAT inh)
Cc1ccc(-c2nc3ccccn3c2Nc2ccccc2)o1	ALR inh 98.9
CCN(C(=O)c1cccc(NC(=O)c2ccccc2)c1)C1CCCCC1	CAL PDZ FP-2 57
CC(C(=O)Nc1ccc(S(N)(=O)=O)cc1)N1CCc2ccccc21 (stereo not drawn)	ALR inh 98.8 (no result: Dyrk1A ADPGlo)
C=CCn1sc(=N)c(C#N)c1N	ALR inh 98.7
CCCCc1nc2sc3c(=O)[nH]c(=S)[nH]c3c2c2c1CCC2	none (no result: ALR inh)
CCCCOc1ccccc1N	none
CC(C)COc1ccc(C(=O)OCCN2CCOCC2)c(O)c1	none (no result: CAL PDZ FP-2)
O=c1cc(O)nc(SCc2ccccc2)[nH]1	ALR inh 98
O=C(N/C(=C\c1ccc(Cl)cc1)C(=O)N1CCCCC1)c1ccco1	CAL PDZ FP-2 82
CCN1CCCc2cc(CN(CCN3CCOCC3)C(=S)Nc3ccc(OC)c(Cl)c3)ccc21	ALR inh 98.6
CC(=O)Nc1ccc(S(=O)(=O)N2CCC(C(=O)NCCC(=O)NCc3ccccc3)CC2)cc1	none
CCOc1ccc(C2C(C#N)=C(N)SC(N)=C2C#N)c(OCC)c1	none
C/C(=N\O)c1ccc2c3ccccc3n(C)c2c1	none (no result: CAL PDZ FP-2)
COc1ccc(NC(=O)CSc2nc3n[nH]c(C)c3c(=N)n2-c2ccc(Cl)c(C)c2)cc1OC	none
C=CCN1C(=NC(=O)COc2ccc(Cl)cc2)SC2CS(=O)(=O)CC21 (stereo not drawn)	none
CC(C)C(=O)NN(C(=O)C(C)C)c1nc2ccccc2s1	ALR inh 95 (no result: Dyrk1A ADPGlo)
Cc1cc(C)c(S(=O)(=O)N(C)CC(=O)NCCN2CCOCC2)c(C)c1	CAL PDZ FP-2 31
Cc1ccc2c(c1)c1nnc(SCC(=O)Nc3ccc(N(C)C)cc3)nc1n2CC(=O)O	ALR inh 100
C=CCn1c(N)c(C(=O)Nc2ccc(C)cc2)sc1=S	none
CC1(C)Cc2c(sc3c2c(=N)n(Cc2ccco2)c(=O)n3Cc2ccccc2)CO1	none
Cc1cc(NC(=O)CCC(=O)N(CC(=O)NCC2CCCO2)c2ccc(F)c(Cl)c2)no1 (stereo not drawn)	none
Cc1cc(C)c2oc(=O)cc(CN3CCOCC3)c2c1	none
COc1ccc(S(=O)(=O)N(C)CC(=O)NCCN2CCOCC2)cc1	none (no result: CAL PDZ FP-2)
CSc1ccc(-c2nc(CSCC(=O)NCCCN3CCOCC3)c(C)o2)cc1	none (no result: ALR inh)
Cc1ncsc1CCC(=O)N1CCCC(Nc2ccc(C(C)C)cc2)C1 (stereo not drawn)	ALR inh 86
O=c1c2c3c(sc2[nH]c(=S)n1Cc1ccco1)CCC3	ALR inh 93.5
CCn1cc(C(=O)Nc2ccc(OC)c(S(=O)(=O)N3CCCCC3)c2)c(=O)c2ccc(C)nc21	none
COc1ccc(NC(=O)Cc2nnc(SCC(=O)Nc3ccccc3)n2C)cc1	none
COc1ccc(/C=N\NC(=O)c2ccc(=O)[nH]n2)cc1O	ALR inh 100
Cc1c(OC(C)C(=O)NCCN2CCOCC2)ccc2c3c(c(=O)oc12)CCCC3 (stereo not drawn)	CAL PDZ FP-2 67.0
CCCCn1c(N)c(N(CC(C)C)C(=O)C2=NN(c3cc(C)ccc3C)C(=O)CC2)c(=O)[nH]c1=O	none
COC(=O)c1cc(Nc2cc(C)c3ccc(O)cc3n2)cc(C(=O)OC)c1	none
COc1ccc(S(=O)(=O)N/N=C(/C)c2cccc(NC(=O)c3ccccc3Cl)c2)cc1	CAL PDZ FP-2 43.0 (no result: ALR inh)
Cc1ccc(C(=O)N/C(=C/c2ccco2)C(=O)N2CCCCCC2)cc1	none
C=CCSC1=N/C(=C\c2cc(OCC)c(OC(C)=O)c([N+](=O)[O-])c2)C(=O)S1	ALR inh 98
O=C(COC(=O)C1=NN(c2ccccc2)C(=O)CC1)NCc1ccccc1Cl	none (no result: ALR inh)
CCn1cc(/C=N/NS(=O)(=O)c2ccc(OC)cc2)c(C)n1	none (no result: CAL PDZ FP-2)
CC(C)(C)n1cnc2cc(NCc3cccs3)ccc21	none
COc1ccccc1C(=O)Nc1nc(-c2ccc3c(c2)OCCO3)cs1	none
O=C1c2ccccc2NC(c2ccc(O)cc2)N1/N=C/c1ccc(O)cc1 (stereo not drawn)	ALR inh 99.4
c1ccc(-c2nc3ccccc3c3nncn23)cc1	none
COC(=O)[C@H](C)N(Cc1ccc(Cl)c(Cl)c1)S(=O)(=O)CCN1CCN(c2ccccc2)CC1	none (no result: ALR inh)
S=c1[nH]nc(-c2n[nH]c3c2CCC3)n1/N=C/C=C/c1ccco1	ALR inh 97.5 (no result: CAL PDZ FP-1, Dyrk1A ADPGlo, CAL PDZ FP-2, Rtt109 HAT inh)
Cc1ccc(S(=O)(=O)N(Cc2ccc(C(F)(F)F)cc2)C(=O)N2CCN(C)CC2)cc1	none
COc1cc(C(=O)NCC(=O)N/N=C/c2ccc(OC(=O)c3ccco3)cc2)cc(OC)c1OC	none (no result: CAL PDZ FP-2)
Cc1nonc1C(=O)N/N=C/c1ccc(O)cc1O	none (no result: ALR inh)
NC(=O)CC1C(=O)N(c2ccc(Cl)cc2)C(=S)N1NC(=O)c1cccc(F)c1 (stereo not drawn)	CAL PDZ FP-2 62.3 (no result: CAL PDZ FP-1)
COc1cc([N+](=O)[O-])ccc1NC(=O)/C=C\C(=O)O	none
CCCCn1c(N2CCCC2)nc2c1c(=O)[nH]c(=O)n2C	none (no result: CAL PDZ FP-1)
O=C(c1cc(COc2ccccc2)on1)N1CCCC(CN2CCOCC2)C1 (stereo not drawn)	CAL PDZ FP-2 52.5
CC(C)CCNC(=O)C1CCN(S(=O)(=O)c2ccc3c(c2)CCC(=O)N3)CC1	ALR inh 84 (no result: CAL PDZ FP-2)
COc1cc(C2N(c3ccc(Cl)cc3)C(=O)C3CCCN32)cc(OC)c1OC (stereo not drawn)	none
CC(=O)c1ccc(OCC(=O)N2CCCC(Nc3ccc(C)c(C)c3)C2)cc1 (stereo not drawn)	ALR inh 85
COc1ccc(/C=N/NC(=O)CNC(=O)c2ccncc2)cc1OC	CAL PDZ FP-2 54.9
Nn1cc(-c2ccccc2)nc1SCC(=O)Nc1ccc(S(N)(=O)=O)cc1	none (no result: ALR inh)
COc1ccc(/C=C2/SC(=S)N(CCCC(=O)Nc3ccc(O)cc3)C2=O)cc1	CAL PDZ FP-2 46
COc1ccc(N2C(=O)CSC2c2ccncc2)cc1 (stereo not drawn)	ALR inh 99.2 (no result: CAL PDZ FP-1)
CCOC(=O)c1ccc(NC(=O)CSCC(=O)OCC(=O)c2ccccc2)cc1	ALR inh 99.5
Cc1ccc(N(CC(O)CON=C2c3ccccc3-c3ccccc32)S(C)(=O)=O)cc1 (stereo not drawn)	none
Cc1ccc(NC2CCCN(C(=O)c3ccoc3)C2)cc1C (stereo not drawn)	ALR inh 99 (no result: CAL PDZ FP-2)
N#CCC(=O)Nc1ccc(C(=O)OCC(=O)c2ccc3c(c2)OCO3)cc1	ALR inh 99
COc1cc(NC(=O)CN2c3ccccc3CC2C)cc(OC)c1OC (stereo not drawn)	ALR inh 97.3
CCOc1ccc(OCCC(=O)OCC(=O)Nc2cc(S(=O)(=O)N3CCOCC3)ccc2OC)cc1	none (no result: Dyrk1A ADPGlo, ALR inh)
Cc1ccc(S(=O)(=O)N(C)C)cc1NC(=O)CSc1ncn[nH]1	CAL PDZ FP-2 34
O=C(Nc1ccccc1C(=O)Nc1ccncc1)c1ccccc1	CAL PDZ FP-2 43 (no result: ALR inh)
